Measured values reported in ChEMBL document CHEMBL2062488, “Exploration of diverse hinge-binding scaffolds for selective Aurora kinase inhibitors” (Bioorg Med Chem Lett, 2012).

Experiments:
[1] = Distribution half life in mouse at 3 mg/kg, iv; assay type: ADME, organism-based; set-up: dose 3 mg/kg, route intravenous; settings: in vivo, read-out: alphat1/2 (converted)
[2] = Oral bioavailability in mouse at 10 mg/kg; assay type: ADME, organism-based; settings: in vivo
Aurora kinase B [3] = molecular target: T1, Aurora kinase B (Homo sapiens, UniProt Q96GD4); experiment: Inhibition of Aurora B kinase by HTRF analysis in presence of 1 mM ATP
NCI-H1299 = experiment: Cell cycle arrest in human NCI-H1299 assessed as induction of polyploidy after 48 hrs by Hoechst staining-based fluorescence microscopic analysis; assay type: functional; settings: NCI-H1299, 48 h
Procedure, shortened: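 NCI-H1299 cells seeded at 4 K/well and left overnight to adhere. Compounds at varying concentrations added in duplicate wells, RPMI 1640 with 10% fetal calf serum, 37 °C for 48 h. Cells fixed in 3% formalin for 1 h, Hoechst-stained and imaged by high-content fluorescence microscopy (360/460 nm) for nuclear area. Polyploid (≥4N) cells had nuclear area >750. EC15 is the concentration giving 15% polyploid cells, from least-squares fit of log dose-response.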

[4] = Volume of distribution in mouse at 3 mg/kg, iv; assay type: ADME, organism-based; set-up: dose 3 mg/kg, route intravenous; settings: in vivo
Homo sapiens = organism: Homo sapiens; experiment: Selectivity ratio of IC50 for Aurora A kinase to IC50 for Aurora B kinase
[5] = Clearance in mouse at 3 mg/kg, iv; assay type: ADME, organism-based; set-up: dose 3 mg/kg, route intravenous; settings: in vivo
Mus musculus [6] = experiment: Inhibition of histone 3 phosphorylation in leukemia xenografted mouse model at 50 mg/kg, ip measured after 4 hrs; assay type: functional; settings: route intraperitoneal
Procedure, shortened: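 Leukemia-engrafted mouse model dosed 50 mpk IP. Histone H3 phosphorylation was measured 4 h after the dose as percent inhibition.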

Mus musculus [7] = experiment: AUC in mouse at 10 mg/kg, po; assay type: ADME, organism-based, Plasma; set-up: dose 10 mg/kg, route oral; settings: in vivo
Procedure, shortened: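 Pyrrolotriazines were given by oral cassette dosing at 10 mpk, with several compounds in one cassette. Oral exposure is reported as AUC.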

Aurora kinase A [8] = molecular target: T2, Aurora kinase A (Homo sapiens, UniProt O14965); experiment: Inhibition of Aurora A kinase by HTRF analysis in presence of 1 mM ATP
T2 sequence (O14965 whole entry): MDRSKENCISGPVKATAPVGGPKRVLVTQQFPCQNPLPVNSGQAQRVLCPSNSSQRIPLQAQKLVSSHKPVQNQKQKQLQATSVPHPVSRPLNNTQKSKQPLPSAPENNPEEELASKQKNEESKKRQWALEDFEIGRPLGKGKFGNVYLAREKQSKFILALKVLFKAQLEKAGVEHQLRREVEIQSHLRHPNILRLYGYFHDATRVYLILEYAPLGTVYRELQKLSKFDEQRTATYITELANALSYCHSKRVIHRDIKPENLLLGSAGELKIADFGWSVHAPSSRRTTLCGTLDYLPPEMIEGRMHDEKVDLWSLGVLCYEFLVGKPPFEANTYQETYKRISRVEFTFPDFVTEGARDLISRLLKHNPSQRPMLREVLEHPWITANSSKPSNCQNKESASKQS

Aurora kinase B [9] = molecular target: T1, Aurora kinase B; experiment: Inhibition of Aurora B kinase in presence of 10 uM ATP
[10] = molecular target: Activin receptor type-1-like (Homo sapiens, UniProt P37023); experiment: Inhibition of Alk1 in presence of 10 uM ATP
[11] = molecular target: T3, Calcium/calmodulin-dependent protein kinase type IV (Homo sapiens, UniProt Q16566); experiment: Inhibition of Camk4 in presence of 10 uM ATP
T3 sequence (Q16566 whole entry): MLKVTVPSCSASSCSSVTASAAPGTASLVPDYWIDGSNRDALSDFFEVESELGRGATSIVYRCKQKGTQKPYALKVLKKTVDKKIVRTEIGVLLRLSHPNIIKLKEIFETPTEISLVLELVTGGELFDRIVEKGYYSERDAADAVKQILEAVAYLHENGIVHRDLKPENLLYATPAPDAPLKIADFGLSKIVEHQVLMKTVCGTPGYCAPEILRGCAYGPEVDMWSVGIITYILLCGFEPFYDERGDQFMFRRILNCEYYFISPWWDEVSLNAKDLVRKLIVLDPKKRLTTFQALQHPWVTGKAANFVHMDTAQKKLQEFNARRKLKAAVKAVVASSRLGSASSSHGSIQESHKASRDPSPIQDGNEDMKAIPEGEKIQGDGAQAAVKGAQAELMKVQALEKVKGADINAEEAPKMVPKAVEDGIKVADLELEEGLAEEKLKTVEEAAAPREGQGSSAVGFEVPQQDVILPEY

[12] = molecular target: T4, Serine/threonine-protein kinase PLK4 (Homo sapiens, UniProt O00444); experiment: Inhibition of Plk4 in presence of 10 uM ATP
T4 sequence (O00444 whole entry): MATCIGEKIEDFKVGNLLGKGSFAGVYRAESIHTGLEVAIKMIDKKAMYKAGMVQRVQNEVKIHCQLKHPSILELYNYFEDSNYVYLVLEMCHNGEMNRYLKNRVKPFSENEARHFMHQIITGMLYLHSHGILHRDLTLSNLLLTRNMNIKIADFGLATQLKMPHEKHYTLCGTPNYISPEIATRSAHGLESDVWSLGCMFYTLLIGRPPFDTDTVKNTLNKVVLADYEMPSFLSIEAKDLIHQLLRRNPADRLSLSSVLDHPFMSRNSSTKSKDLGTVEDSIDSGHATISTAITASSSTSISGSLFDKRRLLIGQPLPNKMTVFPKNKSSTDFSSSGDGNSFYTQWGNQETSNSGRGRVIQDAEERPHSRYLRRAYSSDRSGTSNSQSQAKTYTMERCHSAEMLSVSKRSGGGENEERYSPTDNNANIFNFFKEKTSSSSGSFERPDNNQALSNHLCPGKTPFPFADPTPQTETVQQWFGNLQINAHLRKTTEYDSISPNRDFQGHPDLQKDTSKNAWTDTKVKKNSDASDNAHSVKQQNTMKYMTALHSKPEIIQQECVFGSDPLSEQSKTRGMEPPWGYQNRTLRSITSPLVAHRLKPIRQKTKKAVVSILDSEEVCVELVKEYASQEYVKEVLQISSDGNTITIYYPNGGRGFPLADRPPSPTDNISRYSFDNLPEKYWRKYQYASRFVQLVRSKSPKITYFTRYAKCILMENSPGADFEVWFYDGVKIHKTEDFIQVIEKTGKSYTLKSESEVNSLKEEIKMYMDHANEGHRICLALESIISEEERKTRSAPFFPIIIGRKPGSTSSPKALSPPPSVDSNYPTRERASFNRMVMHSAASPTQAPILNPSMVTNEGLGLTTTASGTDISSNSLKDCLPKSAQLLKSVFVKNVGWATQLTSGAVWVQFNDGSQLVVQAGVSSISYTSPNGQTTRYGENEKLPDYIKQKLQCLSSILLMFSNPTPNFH

Aurora kinase A [13] = molecular target: T2, Aurora kinase A; experiment: Inhibition of Aurora A kinase in presence of 10 uM ATP

T1 sequence (Q96GD4 whole entry): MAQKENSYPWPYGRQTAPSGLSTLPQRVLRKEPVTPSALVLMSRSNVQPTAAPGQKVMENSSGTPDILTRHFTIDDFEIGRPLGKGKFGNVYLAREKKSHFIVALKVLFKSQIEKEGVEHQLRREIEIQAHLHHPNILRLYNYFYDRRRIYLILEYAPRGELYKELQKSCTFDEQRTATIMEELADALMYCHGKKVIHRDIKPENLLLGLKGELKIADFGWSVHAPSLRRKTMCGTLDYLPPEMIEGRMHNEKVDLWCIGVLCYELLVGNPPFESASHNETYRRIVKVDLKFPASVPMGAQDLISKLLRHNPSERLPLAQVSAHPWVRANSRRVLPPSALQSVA
Chain of Activin receptor type-1-like (P37023 whole entry): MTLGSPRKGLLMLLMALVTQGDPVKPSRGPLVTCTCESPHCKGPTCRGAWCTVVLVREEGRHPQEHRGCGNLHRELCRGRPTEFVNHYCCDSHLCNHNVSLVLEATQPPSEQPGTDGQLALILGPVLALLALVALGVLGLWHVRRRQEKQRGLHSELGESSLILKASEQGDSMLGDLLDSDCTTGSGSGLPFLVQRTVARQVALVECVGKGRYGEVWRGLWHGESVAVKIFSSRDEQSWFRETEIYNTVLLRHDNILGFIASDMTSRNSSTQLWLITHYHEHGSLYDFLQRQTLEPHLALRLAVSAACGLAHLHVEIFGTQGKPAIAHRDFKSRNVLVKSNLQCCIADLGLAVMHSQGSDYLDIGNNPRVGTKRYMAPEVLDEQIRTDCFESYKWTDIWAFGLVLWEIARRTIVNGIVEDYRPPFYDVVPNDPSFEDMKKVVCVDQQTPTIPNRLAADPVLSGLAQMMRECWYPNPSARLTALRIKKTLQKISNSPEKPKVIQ

| Structure (SMILES) | IC50 (Aurora kinase B [3]) [nM] | EC15 (NCI-H1299) [nM] | Ratio IC50 (Homo sapiens) | IC50 (Aurora kinase A [8]) [nM] | further results |
| --- | --- | --- | --- | --- | --- |
| Nc1noc2cccc(C(=O)Nc3cccc(CNC(=O)Nc4ccc(F)c(F)c4)c3)c12 | 7 | 15 | 696 | 4780 | half-life [1]: 1.7 h; bioavailability [2]: 31%; Vd [4]: 0.96 L/kg; clearance [5]: 6.5 mL/min/kg; inhibition in vivo at 50 mg/kg (Mus musculus [6]): 87%; AUC (Mus musculus [7]): 8 uM.hr/ml |
| Nc1noc2cccc(C(=O)Nc3ccc(NC(=O)Nc4ccc(Cl)cc4)cc3)c12 | 140 |  | > 89 | > 12500 |  |
| Nc1nsc2cccc(C(=O)Nc3cccc(CNC(=O)Nc4ccc(C(F)(F)F)cc4)c3)c12 |  | 18 |  |  |  |
| Nc1ncnn2ccc(C(=O)Nc3ccc(NC(=O)Nc4cccc(F)c4)cc3)c12 | 9 | 3 |  |  | IC50 (Aurora kinase B [9]): < 3 nM; IC50 [10]: > 10000 nM; IC50 [11]: > 10000 nM; IC50 [12]: < 3 nM; IC50 (Aurora kinase A [13]): < 3 nM |
| Nc1ncnn2ccc(C(=O)Nc3cccc(CNC(=O)Nc4cccc(F)c4)c3)c12 |  | 2 |  |  |  |
| Nc1ncnn2ccc(C(=O)Nc3ccc(NC(=O)Nc4ccc(F)cc4)cc3)c12 | 36 | 16 | 2.4 | 88 |  |
| Nc1noc2cccc(C(=O)Nc3cccc(CNC(=O)Nc4ccccc4)c3)c12 | 18 | 47 | 210 | 3790 |  |
| Nc1noc2cccc(C(=O)Nc3cccc(CC(=O)Nc4cccc(F)c4)c3)c12 | 450 |  |  | > 12500 |  |
| Nc1noc2cccc(C(=O)Nc3ccc(NC(=O)Nc4ccc(F)cc4)cc3)c12 | 480 |  | > 26 | > 12500 |  |
| Nc1ncnn2ccc(C(=O)Nc3ccc(NC(=O)Nc4ccsc4)cc3)c12 |  | 6 |  |  |  |
| Nc1n[nH]c2cccc(C(=O)Nc3cccc(CNC(=O)Nc4cccc(F)c4)c3)c12 |  | 111 |  |  |  |
| Nc1ncnn2ccc(C(=O)Nc3ccc(NC(=O)NC4CCCC4)cc3)c12 |  | 15 |  |  |  |
| Nc1nsc2cccc(C(=O)Nc3cccc(CNC(=O)Nc4cccc(F)c4)c3)c12 |  | 18 |  |  |  |
| Cc1ccc(NC(=O)NCc2cccc(NC(=O)c3ccn4ncnc(N)c34)c2)cc1 |  | 1 |  |  |  |
| Nc1noc2cccc(C(=O)Nc3cccc(CNC(=O)Nc4cccc(F)c4)c3)c12 | 59 | 3 | 54 | 3180 | half-life [1]: 0.7 h; bioavailability [2]: 28%; Vd [4]: 0.54 L/kg; clearance [5]: 8.83 mL/min/kg; AUC (Mus musculus [7]): 5 uM.hr/ml |
| Nc1noc2cccc(C(=O)Nc3cccc(CNC(=O)Nc4ccc(C(F)(F)F)cc4)c3)c12 |  | 13 |  |  | half-life [1]: 1.3 h; bioavailability [2]: 77%; Vd [4]: 0.23 L/kg; clearance [5]: 2.17 mL/min/kg; AUC (Mus musculus [7]): 61 uM.hr/ml |
| Nc1n[nH]c2cccc(C(=O)Nc3cccc(CNC(=O)Nc4ccc(F)c(F)c4)c3)c12 |  | 143 |  |  |  |
| Nc1ncnn2ccc(C(=O)Nc3cccc(CNC(=O)Nc4ccc(Cl)cc4)c3)c12 |  | 1 |  |  |  |
| Nc1nsc2cccc(C(=O)Nc3cccc(CNC(=O)Nc4ccc(F)c(F)c4)c3)c12 | 36 | 21 | 347 | 12500 |  |
| Cc1cccc(NC(=O)Nc2ccc(NC(=O)c3ccn4ncnc(N)c34)cc2)c1 |  | 9 |  |  |  |
| Cc1ccc(NC(=O)NCc2cccc(NC(=O)c3cccc4onc(N)c34)c2)cc1 |  | 1 |  |  |  |
| Nc1noc2cccc(C(=O)Nc3cccc(CNC(=O)Cc4cccc(F)c4)c3)c12 | > 12500 |  |  | > 12500 |  |
| Nc1ncnn2ccc(C(=O)Nc3cccc(CNC(=O)Nc4ccc(C(F)(F)F)cc4)c3)c12 |  | 6 |  |  |  |
| Nc1noc2cccc(C(=O)Nc3cccc(CNC(=O)Nc4ccc(Cl)cc4)c3)c12 |  | 12 |  |  |  |
| Cn1nc(N)c2c(C(=O)Nc3cccc(CNC(=O)Nc4ccc(C(F)(F)F)cc4)c3)cccc21 | 172 |  | 73 | 12500 |  |
| Nc1noc2cccc(C(=O)Nc3cccc(CNC(=O)Nc4ccccc4F)c3)c12 | 55 | 124 | > 227 | > 12500 |  |
| Nc1noc2cccc(C(=O)Nc3cccc(CNC(=O)Nc4ccc(F)cc4)c3)c12 |  | 30 |  |  |  |
| Nc1ncnn2ccc(C(=O)Nc3cccc(CNC(=O)Nc4cccc(Cl)c4)c3)c12 |  | 2 |  |  |  |
